Assay outcomes as filed in PubChem.
In the library only some 2.9% were active in any assay of this set; here they are far more common.
Jurkat tox 60K: cytotoxic compounds reducing Jurkat cell viability | 56,000 tested, 1.2% active | inhibition, % at 4 µM | AID 463 | Jurkat E6.1 viability, ATP luminescence, 48 h;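 active = inhibition above the mean inhibition of all tested compounds plus 3 SD, cut at about 28% in these data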
SF1 activator: SF-1 (human) activation. 65,000 tested, 1.9% active. CHO-K1 Gal4-SF-1 LBD luciferase reporter; % increase over DMSO SF-1-specific signal. activation, % at 10 µM;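 active = activation above the mean activation of all tested compounds plus 3 SD, cut at about 50% in these data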
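Assay system: CHO-K1 cells co-transfected with Gal4 DBD–human SF-1 LBD, 5xGal4 luciferase reporter / Input: 4,000 cells per well / Incubation: 20 h compound exposure at 37 °C after 1 h cell settling / Detection: SteadyLite luciferase luminescence / Control set: DMSO negative control and −SF1 background wells / Replication: one test per compound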
MT1-MMP txn act: MT1-MMP promoter transcription activation; HT1080 MT1-MMP promoter luciferase reporter, luminescence, overnight; hits give high values; activation factor at 10 µM; 86,000 tested, 0.16% active;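 active = activation factor of at least 2 for MT1-MMP transcription at 10 µM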
RORA act: activators of human nuclear receptor RORA | P35398 | CHO-K1 Gal4-RORA LBD luciferase reporter, luminescence; percent increase over mock-subtracted basal signal | activation, % at 10 µM | 65,000 tested, 1.5% active | AID 560;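 active = activation above the mean of all tested compounds plus 3 SD, cut at about 49% in these data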;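 note: 0% = DMSO-treated RORA cells and 100% = added signal equal to DMSO minus mock-transfected cells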
Target sequence (P35398 whole entry, looked up, the tested form may be a part): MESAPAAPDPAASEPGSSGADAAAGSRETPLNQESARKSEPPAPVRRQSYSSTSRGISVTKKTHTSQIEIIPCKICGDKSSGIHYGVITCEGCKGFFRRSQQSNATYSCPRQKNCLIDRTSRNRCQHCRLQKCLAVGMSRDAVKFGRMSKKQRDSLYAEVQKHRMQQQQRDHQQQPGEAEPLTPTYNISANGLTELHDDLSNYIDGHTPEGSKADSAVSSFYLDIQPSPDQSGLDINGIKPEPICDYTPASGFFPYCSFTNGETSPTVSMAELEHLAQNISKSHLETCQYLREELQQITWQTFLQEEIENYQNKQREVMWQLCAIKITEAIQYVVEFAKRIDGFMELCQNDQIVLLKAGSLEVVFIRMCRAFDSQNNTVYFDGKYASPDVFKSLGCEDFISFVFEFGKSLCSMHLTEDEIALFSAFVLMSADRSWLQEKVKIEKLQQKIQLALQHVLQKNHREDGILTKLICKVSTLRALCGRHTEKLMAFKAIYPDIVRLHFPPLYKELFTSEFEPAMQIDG
HEK293 NFkB inh: lowers PMA/ionomycin-induced NF-kB signal in HEK293 cells | inhibition, % at 3 µM | 62,000 tested, 0.21% active | HEK-293 NF-kB luciferase reporter, luminescence | AID 465;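 active = inhibition above the mean of all tested compounds plus 3 SD, cut at about 40% in these data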;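 note: 0% = stimulated DMSO wells and 100% = 10 µM reference inhibitor 5653914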
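Timing: 1 h pretreatment, 16 h stimulation, 37 °C; system: HEK-293 cells with stable firefly luciferase reporter driven by four HIV NF-kB elements; doses: 3 µM once, 0.30% DMSO; measured by: luciferase luminescence; control set: DMSO and 10 µM reference inhibitor; repeats: single test; reagent: PMA plus ionomycin mix as NF-kB-activating stimulus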
* marks the source's active call; other numbers are inactive results; · = no result shown.

SMILES	Jurkat tox 60K	SF1 activator	MT1-MMP txn act	RORA act	HEK293 NFkB inh
COc1ccccc1-n1cnc(N)c1C(=O)c1ccccc1	36.1*	21.3	1.1	9.1	12.3
COc1cc(C(=O)Nc2cccc(-c3nc4cc(C)ccc4o3)c2)cc(OC)c1OC	-2.4	40.6	1.3	14.0	-6.3
CN(C(=O)c1ccc2c(=O)n3c(nc2c1)CCCCC3)c1ccccc1	5.4	-5.3	1.1	-14.2	13.3
CCCCOC(=O)C(C)Oc1ccc(=O)n(-c2ccccc2)n1 (centres undefined)	1.5	3.5	1.3	57.3*	9.0
CCOC(=O)c1ccc2c(c1)nc(SCc1cn3ccsc3n1)n2CC	-1.9	-6.3	0.9	1.2	8.7
O=C(COc1ccccc1)Nc1nc2ccccc2[nH]1	-0.8	60.3*	1.4	55.1*	1.2
Cc1cc(C)n2ncc(C(=O)NCc3cccnc3)c2n1	-4.0	-5.8	1.1	-11.5	15.0
COc1cccc(-c2cc(C(=O)Nc3cc(OC)c(OC)c(OC)c3)no2)c1	67.0*	6.5	1.1	26.6	21.8
COCCn1c(SCC(=O)c2[nH]c(C)c(C(C)=O)c2C)nc2ccccc21	9.4	5.3	1.1	9.4	11.4
CCOC(=O)CNc1c(-c2ccccc2)nc2ccc(Cl)cn12	·	·	1.3	·	·
CCOC(=O)c1[nH]c(C)c(C(=O)NCCC2=CCCCC2)c1C	12.4	24.0	1.1	0.7	-0.5
Cc1nn(-c2ccccn2)c2c1-c1nc(N)ncc1CC2	-7.4	45.2	1.9	51.2*	0.1
CCN(CC)c1ccc(NC(=O)C2CC3CCC2C3)cc1 (centres undefined)	-3.1	49.5	1.7	54.6*	-4.3
O=C(c1ccc(-c2ccccc2)cc1)N1CCCC1	-6.8	11.3	1.4	-2.8	17.8
CCOc1ccccc1CN1C(=O)NC(C)(c2ccccc2)C1=O (centres undefined)	7.8	1.8	1.1	8.6	6.9
COCC(=O)Nc1nnc(C2CCCCC2)s1	-0.7	34.3	1.1	51.5*	12.5
Cn1c(=O)c2c(nc(NCc3cccnc3)n2Cc2ccc(Cl)cc2)n(C)c1=O	·	·	1	·	·
c1ccc2c(c1)NC(c1ccncc1)n1c-2nc2ccccc21 (centres undefined)	·	30.9	1.1	20.7	·
Cc1cccc(N2CCN(C(=O)c3cc4c(C)nc5ccccc5c4o3)CC2)c1C	-0.6	-19.4	1.1	4.3	7.8
CC(C)C(C)(C#N)NC(=O)CSc1nnc(C(F)(F)F)n1C (centres undefined)	·	·	1.2	·	·
COc1ccc(NC(=O)Nc2nccs2)cc1	19.3	73.2*	1.1	64.3*	-0.6
CN(C)c1ccc(NC(=O)Nc2ccc3snnc3c2)cc1	-5.0	47.8	1.3	56.0*	14.5
CC(=O)c1sc(NC(=O)CN2C(=O)CCC2=O)nc1C	2.3	-8.3	1.1	-3.3	4.8
COc1ccc(OC)c(NC(=O)c2nnn(Cc3ccccc3C)c2N)c1	·	22.0	0.9	5.5	11.6
N#Cc1c(/N=C/c2ccco2)sc2c1CCCCC2	4.4	81.6*	1	44.9	-5.5
SMILES	Jurkat tox 60K	SF1 activator	MT1-MMP txn act	RORA act	HEK293 NFkB inh
Cc1csc(NC(=O)c2cnccn2)n1	-3.8	25.2	1.4	22.0	-4.1
CCn1c2ccccc2c2cc(Nc3cc(C)nc4ncnn34)ccc21	98.9*	-70.3	·	-41.2	46.6*
Cc1ccn2cc(C(=O)Nc3ccccc3N3CCOCC3)nc2c1	1.7	18.4	1.3	54.9*	1.4
COC(=O)C1C(=O)c2c([nH]c(C(=O)OC3CCCCCC3)c2C)CC1C (centres undefined)	8.2	38.4	1.3	73.9*	-5.7
CC1CCCN(S(=O)(=O)c2ccc(C(=O)Nc3nnc(-c4ccccc4Cl)o3)cc2)C1 (centres undefined)	2.0	-2.3	0.9	2.3	2.7
CCN=c1scc(C)n1/N=C/c1ccsc1	3.9	70.5*	1.5	69.0*	-14.4
CC1=CCC(COC(=O)Nc2ccccc2)CC1 (centres undefined)	11.9	15.6	1.7	89.9*	-26.7
Cc1ccccc1Cn1c(=O)n(CCCC(=O)NCc2ccco2)c(=O)c2ccccc21	3.4	24.6	1	-1.4	12.9
COc1cccc(N2CCN(C(=O)c3[nH]c(C)c(C(C)=O)c3C)CC2)c1	90.6*	-8.6	0.8	47.3	31.1
COc1ccc2nc(NC(=O)c3ccc4ncsc4c3)sc2c1	2.3	61.0*	1.6	54.1*	-21.1
COCCOC(=O)c1[nH]c2c(c1C)C(=O)C(C(=O)OC)C(C)C2 (centres undefined)	-7.6	47.1	1.4	55.9*	-28.4
COc1cccc(-c2cc(C(=O)N3C(C)CCCC3C)no2)c1 (centres undefined)	·	36.1	·	66.9*	-13.6
Cc1nn(-c2ccccn2)c2c1-c1nc(N3CCOCC3)ncc1CC2	·	·	1.3	·	·
Cc1oc(-c2ccccc2Cl)nc1CSCC(=O)N1CCCC1	38.6*	-6.1	1.2	0.5	86.6*
COc1cccc(-c2nn(-c3ccccc3)cc2CO)c1	-0.4	46.1	1.7	62.0*	-3.5
CCNc1nc(N)nc(Oc2ccc(OCCOc3ccc(Cl)cc3Cl)nn2)n1	2.8	-4.9	1	9.7	21.9
COC(=O)[C@@]1(Cc2ccccc2)[C@H]2c3cc(C(=O)N(C)C)n(Cc4cc(C)n(C)n4)c3C[C@H]2CN1C(=O)c1ccccc1	·	·	1	·	·
N#CC1=C2SCC(O)(c3ccccc3)N2C(=O)CC1c1cccs1 (centres undefined)	78.7*	-0.2	·	0.5	47.5*
CCCn1c(C)cc(=O)c2cc(NC(=O)c3ccccn3)ccc21	1.0	-2.3	1.4	0.6	24.8
CCn1c(SCc2ccc(OC)cc2)nnc1-c1ccncc1	2.6	-6.7	1.2	-6.4	23.1
COc1ccc(CCNc2nnc(Sc3nnnn3-c3ccccc3)s2)cc1OC	98.7*	-68.5	0.4	-68.9	13.4
Oc1ccc(N=Cc2ccc(O)c(O)c2)cc1	34.5*	13.0	1.4	18.3	11.4
Cc1ccc2nc(-c3cccc(NC(=O)c4ccc5c(c4)OCCO5)c3)oc2c1	-2.0	55.2*	1.4	41.6	27.0
N=c1c(-c2nc3ccccc3[nH]2)cc(C(=O)c2cccs2)nn1-c1ccc(Cl)cc1	·	·	1.1	·	·
O=C(NCCC1=CCCCC1)c1ccc2c(=O)n3c(nc2c1)CCCCC3	3.0	6.4	1.7	47.7	-2.4
SMILES	Jurkat tox 60K	SF1 activator	MT1-MMP txn act	RORA act	HEK293 NFkB inh
Clc1cc(Cl)c2nc(N3CCOCC3)sc2c1	5.3	57.5*	1.5	21.0	-8.8
CCOc1ccc2nc(NC(=O)CSc3ccccc3)sc2c1	·	·	1.2	·	·
CCn1c(SCC(=O)Nc2ccc(C(C)=O)cc2)nc2ccccc21	0.0	64.8*	1.4	61.8*	10.5
Clc1ccc(-c2cn3c(n2)CCC3)cc1	·	72.5*	1.7	21.6	·
FC(F)(F)c1ccc(C2[C@H]3CN(CC4CCCCC4)[C@H](c4ccccc4)C34CC2(c2cccnc2)C4)cc1 (some centres undefined)	·	·	1.1	·	·
O=C(CCNc1cc(Cl)cc(Cl)c1)c1ccco1	-0.5	7.6	1.1	-2.6	0.8
